Active and inactive are the calls of the source. No cut-off for these calls is given here.
Assays:
[1] = Solubility of the compound; type: physicochemical
RAW264.7 [2] = assay: Cytotoxicity against mouse RAW264.7 cells after 24 hrs by ATPLite assay; type: cell-based; conditions: RAW264.7, 24 h
Summary of the method: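 RAW 264.7 cells in colour-free DMEM with 10% FBS, 2 mM L-glutamine, 1 mM pyruvate, penicillin/streptomycin; 30 000 cells/well, compounds from DMSO stocks diluted 20-fold in medium, six concentrations; 24 h at 37 °C, 5% CO2. Cellular ATP read by ATPlite luminescence after lysis and 10 min dark adaptation. Chlorambucil as positive control; triplicate; EC50 from curve fit.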

RAW264.7 [3] = assay: Inhibition of LPS-induced TNF-alpha production in mouse RAW264.7 cells; type: functional, cell-based
NIH3T3 = assay: Inhibition of A23187-induced prostaglandin E2 production in Swiss albino mouse 3T3 cells; type: functional, cell-based
[4] = system: Staphylococcus epidermidis; assay: Antibacterial activity against Staphylococcus epidermidis; type: functional, organism-based
Staphylococcus aureus [5] = assay: Antibacterial activity against methicillin-sensitive Staphylococcus aureus; type: functional, organism-based
Pseudomonas aeruginosa = assay: Antibacterial activity against Pseudomonas aeruginosa; type: functional, organism-based
RAW264.7 [6] = assay: Selectivity index, ratio of EC50 for mouse RAW264.7 cells to IC50 for mouse RAW264.7 cells assessed as LPS-induced NO production; type: functional
Summary of the method: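 Index is cytotoxicity EC50 in RAW 264.7 cells (24 h ATPlite) divided by the IC50 for inhibition of LPS-induced nitrite production in the same cells (Griess readout).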

Escherichia coli = assay: Antibacterial activity against Escherichia coli; type: functional, organism-based
RAW264.7 [7] = assay: Inhibition of LPS-induced NO production in mouse RAW264.7 cells incubated 1 hr prior to LPS challenge measured after 20 hrs by Griess assay; type: functional, cell-based
Summary of the method: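 RAW 264.7 cells seeded at 10^6 cells/mL and grown 20 h before compound (DMSO stock diluted 20-fold in medium). After 1 h pretreatment, LPS (10 μg/mL stock, 10 μL/well) added, then 20 h further incubation. Supernatant nitrite read by Griess reagent, 20 min at 23 °C, absorbance 550 nm, against 0–100 μM nitrite standards. Output expressed as % of solvent control; triplicate, mean and SD.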

Staphylococcus aureus [8] = assay: Antibacterial activity against methicillin-resistant Staphylococcus aureus; type: functional, organism-based

C/C(=C\COc1ccc2ccc(=O)oc2c1)C1=C(CN2CCCC2C(=O)O)C(=O)C(C)(C)O1 (mixture of isomers)
solubility [1]: 245 µg/mL | EC50 (RAW264.7 [2]): 74.7 µM | inhibition (RAW264.7 [3]): inactive | inhibition (NIH3T3): inactive | Activity [4]: inactive | Activity (Staphylococcus aureus [5]): inactive | Activity (Pseudomonas aeruginosa): inactive | Selectivity Index (RAW264.7 [6]): 3.2 | Activity (Escherichia coli): inactive | IC50 (RAW264.7 [7]): 23.4 µM | Activity (Staphylococcus aureus [8]): inactive
